Laboratory results taken from ChEMBL document CHEMBL4422614 (Eur J Med Chem, 2019).
Values belong to the compound of their own block, whether it stands above or below them. The source made the active and inactive calls. No cut-off for these calls is given here.

Tests used:
[1] = biological target: 3',5'-cyclic-AMP phosphodiesterase 4D (Homo sapiens, UniProt Q08499); assay: Inhibition of human PDE4D2 (86 to 413 residues) catalytic domain using [3H]-cAMP as substrate after 15 mins by liquid scintillation counting method
Chain of 3',5'-cyclic-AMP phosphodiesterase 4D (Q08499 whole entry, the tested form may be a part): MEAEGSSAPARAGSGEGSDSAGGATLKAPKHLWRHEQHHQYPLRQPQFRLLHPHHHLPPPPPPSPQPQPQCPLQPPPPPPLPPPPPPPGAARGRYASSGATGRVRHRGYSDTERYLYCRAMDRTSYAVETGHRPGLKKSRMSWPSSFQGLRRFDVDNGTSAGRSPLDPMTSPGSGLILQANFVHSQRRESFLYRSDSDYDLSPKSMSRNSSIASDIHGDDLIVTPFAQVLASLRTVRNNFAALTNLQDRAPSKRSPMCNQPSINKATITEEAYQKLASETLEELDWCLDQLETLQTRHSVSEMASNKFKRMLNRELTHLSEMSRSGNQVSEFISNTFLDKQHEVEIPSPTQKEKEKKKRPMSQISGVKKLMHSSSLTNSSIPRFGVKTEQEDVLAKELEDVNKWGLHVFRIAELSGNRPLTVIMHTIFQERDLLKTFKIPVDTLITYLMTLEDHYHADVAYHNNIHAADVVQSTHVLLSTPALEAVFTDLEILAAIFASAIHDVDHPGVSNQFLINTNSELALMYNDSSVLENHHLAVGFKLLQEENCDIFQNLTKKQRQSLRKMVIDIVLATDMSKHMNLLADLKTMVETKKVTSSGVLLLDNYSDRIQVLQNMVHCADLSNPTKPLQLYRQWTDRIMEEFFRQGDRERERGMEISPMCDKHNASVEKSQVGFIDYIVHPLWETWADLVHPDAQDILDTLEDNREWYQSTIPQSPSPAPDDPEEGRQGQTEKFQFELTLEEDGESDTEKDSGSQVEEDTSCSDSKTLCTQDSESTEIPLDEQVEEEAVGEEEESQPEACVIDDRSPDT

[2] = Antioxidant activity assessed as trolox equivalent of AAPH-induced radical scavenging activity at 10 to 20 uM preincubated for 10 mins followed by AAPH addition measured every minute for 120 mins by ORAC fluorescein assay; assay type: functional
In short: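 ORAC values are expressed as trolox equivalents, mean ± SD of three independent experiments.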

SH-SY5Y = assay: Cytotoxicity against human SH-SY5Y cells assessed as effect on cell viability at 10 uM after 24 hrs by MTT assay; assay type: cell-based
In short: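 SH-SY5Y viability was measured by MTT after exposure to compounds at 10 µM. Results are percent of vehicle control from three independent experiments.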

[3] = Metal chelating activity assessed as inhibition of Cu2+-induced amyloid beta (1 to 42 residues) aggregation at 25 uM after 24 hrs by thioflavin-T fluorescence assay (reference value: 156%); set-up: scale not given: the % may be the effect or the level left
In short: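 Aβ1-42 was incubated with Cu(II) (CuSO4) with or without compound, and thioflavin T fluorescence was read. The Aβ-alone signal was set as 100%. Mean ± SD of three independent experiments.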

in vitro [4] = conditions: PAMPA
[5] = Metal chelating activity of the compound assessed as formation of cupric-compound complex at 50 uM after 30 mins by UV-vis spectrophotometric analysis
In short: (§1)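 UV-vis absorption spectra of compound (50 µM) were recorded in HEPES buffer alone and with 50 µM CuSO4, ZnCl2, FeSO4 or FeCl3, and spectral changes were assessed.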

[6] = Metal chelating activity of the compound assessed as formation of zinc-compound complex at 50 uM after 30 mins by UV-vis spectrophotometric analysis; in short: as §1
[7] = Metal chelating activity of the compound assessed as formation of ferric-compound complex at 50 uM after 30 mins by UV-vis spectrophotometric analysis; in short: as §1
[8] = Metal chelating activity of the compound assessed as formation of ferrous-compound complex at 50 uM after 30 mins by UV-vis spectrophotometric analysis; in short: as §1
[9] = Metal chelating activity assessed as inhibition of Cu(II)-induced amyloid beta (1 to 42 residues) aggregation at 25 uM after 24 hrs by thioflavin-T fluorescence assay (reference value: 156%); set-up: scale not given: the % may be the effect or the level left
In short: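 Aβ1-42 was incubated with CuSO4 with or without compound, and thioflavin T fluorescence was read. Fluorescence is given as percent of Aβ alone, as mean ± SD of three independent experiments.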

[10] = Metal chelating activity assessed as inhibition of Cu(II)/ascorbate-induced ROS production by measuring […] level at 10 uM by fluorescence assay
In short: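 A Cu-ascorbate redox system in PBS (pH 7.4) at 37 °C, with Cu(II) 5 µM, ascorbate 150 µM and coumarin-3-carboxylic acid 50 µM as the hydroxyl radical trap. Compound was pre-incubated 10 min before ascorbate was added. Fluorescence of 7-hydroxy-CCA (ex 395, em 450 nm) was read every 30 s for 15 min.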

[11] = Acute Toxicity in C57BL/6 mouse assessed as mouse mortality up to 2000 mg/kg, ig measured over 14 days; assay type: organism-based; conditions: in vivo, po, 336 h
In short: (§2)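 Mice given a single intragastric dose of test compound at various dosages, then observed for 14 days for death and abnormal behaviour. On day 14, animals were sacrificed and heart, liver, lungs and kidneys examined.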

[12] = Acute Toxicity in C57BL/6 mouse assessed as abnormal behavior up to 2000 mg/kg, ig measured over 14 days; assay type: organism-based; conditions: in vivo, po, 336 h; in short: as §2
[13] = Acute Toxicity in C57BL/6 mouse up to 2000 mg/kg, ig measured every 14 days; assay type: organism-based; conditions: in vivo, po, 336 h; in short: as §2
[14] = Hepatotoxicity in C57BL/6 mouse assessed as abnormal changes up to 2000 mg/kg, ig after 14 days by microscopic analysis; assay type: toxicity, organism-based; conditions: in vivo, po, 336 h; in short: as §2
[15] = Hepatotoxicity in C57BL/6 mouse assessed as tissue damage up to 2000 mg/kg, ig after 14 days by microscopic analysis; assay type: toxicity, organism-based; conditions: in vivo, po, 336 h; in short: as §2
[16] = Cardiotoxicity in C57BL/6 mouse assessed as abnormal changes up to 2000 mg/kg, ig after 14 days by microscopic analysis; assay type: toxicity, organism-based; conditions: in vivo, po, 336 h; in short: as §2
[17] = Cardiotoxicity in C57BL/6 mouse assessed as tissue damage up to 2000 mg/kg, ig after 14 days by microscopic analysis; assay type: toxicity, organism-based; conditions: in vivo, po, 336 h; in short: as §2
[18] = Nephrotoxicity in C57BL/6 mouse assessed as abnormal changes up to 2000 mg/kg, ig after 14 days by microscopic analysis; assay type: toxicity, organism-based; conditions: in vivo, po, 336 h; in short: as §2
[19] = Nephrotoxicity in C57BL/6 mouse assessed as tissue damage up to 2000 mg/kg, ig after 14 days by microscopic analysis; assay type: toxicity, organism-based; conditions: in vivo, po, 336 h; in short: as §2
[20] = Acute Toxicity in C57BL/6 mouse lung assessed as abnormal changes up to 2000 mg/kg, ig after 14 days by microscopic analysis; assay type: organism-based; conditions: in vivo, po, 336 h; in short: as §2
[21] = Acute Toxicity in C57BL/6 mouse lung assessed as tissue damage up to 2000 mg/kg, ig after 14 days by microscopic analysis; assay type: organism-based; conditions: in vivo, po, 336 h; in short: as §2
Mus musculus [22] = assay: Cognition enhancement activity in amyloid beta (25 to 35 residues) induced C57BL/6J mouse model of Alzheimer's disease assessed as decrease in escape latancy at 30 mg/kg/day, ig administered for 26 consecutive days by Morris water maze test; assay type: functional, organism-based
In short: (§3)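 Mice were randomized into 7 groups. All except sham got an ICV injection of Aβ25-35 (3 nmol); sham got the same volume of saline ICV. Dosing was intragastric daily for 26 days, with 0.5% CMC-Na as vehicle for sham and model. Body weight, diarrhea and emesis-like behavior were monitored.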

[23] = Toxicity in amyloid beta (25 to 35 residues) induced C57BL/6J mouse model of Alzheimer's disease assessed as loss of body weight at 30 mg/kg/day, ig administered for 26 consecutive days; assay type: organism-based; conditions: in vivo, po; in short: as §3
[24] = Toxicity in amyloid beta (25 to 35 residues) induced C57BL/6J mouse model of Alzheimer's disease assessed as diarrhea at 30 mg/kg/day, ig administered for 26 consecutive days; assay type: organism-based; conditions: in vivo, po; in short: as §3
[25] = Toxicity in amyloid beta (25 to 35 residues) induced C57BL/6J mouse model of Alzheimer's disease assessed as emesis at 30 mg/kg/day, ig administered for 26 consecutive days; assay type: organism-based; conditions: in vivo, po; in short: as §3
Mus musculus [26] = assay: Cognition enhancement activity in amyloid beta (25 to 35 residues) induced C57BL/6J mouse model of Alzheimer's disease assessed as swimming speed at 4 mg/kg/day, ig administered for 26 consecutive days by Morris water maze test (reference value: 15.6 +/- 2.4 cm/sec); assay type: functional; in short: as §3
Mus musculus [27] = assay: Cognition enhancement activity in amyloid beta (25 to 35 residues) induced C57BL/6J mouse model of Alzheimer's disease assessed as increase in number of virtual platform crossing at 30 mg/kg/day, ig administered for 26 consecutive days by Morris water maze test; assay type: functional, organism-based; in short: as §3
Mus musculus [28] = assay: Cognition enhancement activity in amyloid beta (25 to 35 residues) induced C57BL/6J mouse model of Alzheimer's disease assessed as swimming path length in virtual platform at 30 mg/kg/day, ig administered for 26 consecutive days by Morris water maze test (10.2 +/- 3.2 cm); assay type: functional; in short: as §3
Mus musculus [29] = assay: Cognition enhancement activity in amyloid beta (25 to 35 residues) induced C57BL/6J mouse model of Alzheimer's disease assessed as swimming time in effective region at 30 mg/kg/day, ig administered for 26 consecutive days by Morris water maze test (4.3 +/- 1.3 sec); assay type: functional; in short: as §3
Mus musculus [30] = assay: (§4) Neuroprotection in C57BL/6J mouse model of amyloid beta (25 to 35 residues) induced Alzheimer's disease assessed as reduction in ratio of apoptotic neuron in CA1 hippocampus region at 30 mg/kg/day, ig administered for 26 consecutive days by hematoxylin and eosin staining-based light microscopic analysis (reference value: 40.6 +/- 12.5%); assay type: ADME, organism-based; set-up: scale not given: the % may be the effect or the level left; conditions: in vivo, po
In short: (§5)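 Hippocampal CA1, CA3 and DG neurons were stained with H&E after the Aβ25-35 ICV model and 26-day intragastric dosing. Denatured cell index = denatured cells/total cells, n = 5. Values are mean ± SD, two-way ANOVA versus model.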

Mus musculus [31] = assay: as §4, with “in” for “in C57BL/6J mouse model of”, “induced C57BL/6J mouse model of” for “induced”, “CA3” for “CA1”, “80.2” for “40.6”, “8.6%)” for “12.5%)”; assay type: ADME, organism-based; set-up: scale not given: the % may be the effect or the level left; conditions: in vivo, po; in short: as §5
Mus musculus [32] = assay: as §4, with “in” for “in C57BL/6J mouse model of”, “induced C57BL/6J mouse model of” for “induced”, “DG” for “CA1”, “55.8” for “40.6”, “7.2%)” for “12.5%)”; assay type: ADME, organism-based; set-up: scale not given: the % may be the effect or the level left; conditions: in vivo, po; in short: as §5
[33] = Drug metabolism in Sprague-Dawley rat liver microsomes assessed as metabolic rate up to 180 mins in presence of NADPH by UV-based LC-MS/MS analysis; assay type: ADME, Microsome; conditions: 3 h
[34] = Metal chelating activity assessed as inhibition of Cu(II)-induced amyloid beta (1 to 42 residues) aggregation at 25 uM after 24 hrs by TEM assay
In short: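 Samples were prepared as for the ThT assay. 10 µL aliquots were applied to carbon-coated copper grids for 2 min, then stained with 3% phosphotungstic acid for 2 min and imaged by transmission electron microscopy.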

in vitro [35] = conditions: Sprague-Dawley, rat, liver microsomes

SMILES: Cl.O=C(Nc1cc(Cl)c(O)c2ncccc12)c1ccc(OC(F)F)c(OCC2CC2)c1
IC50 [1]: 3.83 µM
Activity [2]: 0.74 equiv
Activity (SH-SY5Y): Toxic
Activity [3]: 82%

SMILES: COc1ccc(C(=O)Nc2cc(Cl)c(O)c3ncccc23)cc1OC1CCCC1.Cl
IC50 [1]: 3.13 µM
Activity [2]: 0.56 equiv
Activity (SH-SY5Y): Toxic
Activity [3]: 70.2%

SMILES: COc1ccc(C(=O)Nc2ccc(O)c3ncccc23)cc1OC1CCCC1.Cl
IC50 [1]: 0.492 µM
Activity [2]: 0.63 equiv
Activity [5]: Active
Activity [6]: Active
Activity [7]: Active
Activity [8]: Active
Activity (SH-SY5Y): Non-Toxic
Activity [3]: 51%
Activity [9]: 46%
Activity [10]: Active
Activity [11]: Non-Toxic
Activity [12]: Non-Toxic
Activity [13]: Non-Toxic
Activity [14]: Non-Toxic
Activity [15]: Non-Toxic
Activity [16]: Non-Toxic
Activity [17]: Non-Toxic
Activity [18]: Non-Toxic
Activity [19]: Non-Toxic
Activity [20]: Non-Toxic
Activity [21]: Non-Toxic
Activity (Mus musculus [22]): Active
Activity [23]: Non-Toxic
Activity [24]: Non-Toxic
Activity [25]: Non-Toxic
Activity (Mus musculus [26]): 15.3 cm/s
Activity (Mus musculus [27]): Active
Activity (Mus musculus [28]): 18 cm
Time (Mus musculus [29]): 6.1 s
Activity (Mus musculus [30]): 13.8%
Activity (Mus musculus [31]): 37.1%
Activity (Mus musculus [32]): 26.8%
K [33]: 0.0134 min⁻¹
Activity [34]: Active
Papp at 10 h, 100 ug/ml (in vitro [4]): 5.9 ×10⁻⁶ cm/s
half-life (in vitro [35]): 51.7 min

SMILES: COc1ccc(NC(=O)c2ccc3cccc(O)c3n2)cc1OC1CCCC1
IC50 [1]: 4.15 µM
Activity [2]: 1.98 equiv

More lines, in order of falling IC50 [1], values ahead:

IC50 [1]: 8.07 µM
SMILES: COc1ccc(NC(=O)c2ccc3c(Cl)cc(Cl)c(O)c3n2)cc1OC
Activity [2]: 1.05 equiv

IC50 [1]: 7.63 µM
SMILES: COc1ccc(C(=O)Nc2ccc(O)c3ncccc23)cc1OC
Activity [2]: 1.34 equiv

IC50 [1]: 4.06 µM
Papp at 10 h, 100 ug/ml (in vitro [4]): 15.8 ×10⁻⁶ cm/s
SMILES: O=C(Nc1ccc2cccc(O)c2n1)c1ccc(OC(F)F)c(OCC2CC2)c1
Activity [2]: 0.34 equiv

IC50 [1]: 0.426 µM
Papp at 10 h, 100 ug/ml (in vitro [4]): 7.05 ×10⁻⁶ cm/s
SMILES: Cl.O=C(Nc1cc(I)c(O)c2ncccc12)c1ccc(OC(F)F)c(OCC2CC2)c1
Activity [2]: 0.69 equiv
